B2AR ag – agonists of human beta-2 adrenergic receptor inducing internalization | Am2.2-beta2AR cells, FAP receptor internalization, flow cytometry | actives 0.43% (n = 340,000) | response, % (test concentration not listed);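 active = response above a set limit, near 3 SD of response in nonfluorescent compounds, cut at about 42% in these data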
Target sequence (P07550 whole entry, looked up): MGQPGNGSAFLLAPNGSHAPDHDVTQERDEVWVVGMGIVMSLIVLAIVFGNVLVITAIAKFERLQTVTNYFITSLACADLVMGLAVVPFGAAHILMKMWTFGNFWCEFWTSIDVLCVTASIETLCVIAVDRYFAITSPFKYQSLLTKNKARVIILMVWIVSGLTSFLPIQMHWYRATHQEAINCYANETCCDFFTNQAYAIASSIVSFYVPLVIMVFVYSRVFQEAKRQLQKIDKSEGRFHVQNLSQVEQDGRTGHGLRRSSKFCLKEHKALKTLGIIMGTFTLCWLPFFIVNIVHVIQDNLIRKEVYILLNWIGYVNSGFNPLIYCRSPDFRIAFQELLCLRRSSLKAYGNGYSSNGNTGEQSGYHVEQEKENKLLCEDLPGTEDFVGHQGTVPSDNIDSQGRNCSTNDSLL
VLA-4 inh – inhibition in a human VLA-4 binding assay; P13612; VLA-4 expressing cells, ligand binding flow cytometry; inhibition, % (about 7 µM as worked out from the volumes in the protocol); actives 0.2% (n = 330,000); AID 2557; in the data active = inhibition above about 50%
CHOP UPR activ – activators of apoptotic arm of unfolded protein response (CHOP). CHO-CHOP luciferase reporter, UPR activation, luminescence; percent of tunicamycin response over DMSO baseline. activation, % at 10 µM. actives 0.34% (n = 330,000);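 active = at 10 µM dose, activation of 40% or more, normalized to positive control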
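measured by = luciferase luminescence | assay system = CHO-CHOP cells, stable luciferase reporter of PERK-eIF2a-CHOP signalling | amount = 500 reporter cells seeded per well | timing = 6 h compound exposure at 37 °C after overnight seeding | controls = positive tunicamycin 10 µg/mL, negative DMSO alone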
CHOP inhibitor – CHOP inhibition in unfolded protein response; AID 2732; actives 3.8% (n = 220,000); CHO-K1 CHOP-promoter luciferase, tunicamycin-induced, 15-18 h; inhibition, % at 10 µM;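 active = compounds that reduced the stress-induced luciferase reporter signal by more than about 70% of percent inhibition, limit read from the data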
UPR XBP1 act – activators of adaptive arm of unfolded protein response (XBP1) | AID 463104 | actives 0.33% (n = 330,000) | activation, % at 20 µM | CHO-XBP1 luciferase reporter, IRE1-XBP1 UPR activation, luminescence; percent of tunicamycin response, DMSO as zero;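 active = versus positive control, 20 µM dose yields 30% or more activation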
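assay system = CHO-XBP1 luciferase reporter cells | amount = 1000 cells/well | buffer or medium = F12 plus 10% FBS | compound dosing = single point, 20 µM final compound, 1% DMSO | incubation = 16-18 h cell attachment at 37 °C, then 6 h compound exposure | detection = Steady-Glo luminescence read | controls = tunicamycin 10 µg/mL and vehicle-only wells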
CHOP inh conf – confirmation of CHOP induction inhibitors; shares compounds with CHOP inhibitor; CHO-CHOP promoter luciferase reporter, tunicamycin-induced, luminescence; inhibition, % at 10 µM; actives 45% (n = 2,100); AID 504437;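 active = mean of three repeat readings of reporter signal inhibition above a set limit, cut at about 70% in these data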
Of the large screens only hits and unclear results are named; the others gave an inactive call (follow-up assays come after a bar, where shown). Only a selection was taken, and hits are over-represented in it overall.

Cc1ccc(C(=O)NNC(=S)NC(=O)c2ccc(Cl)cc2Cl)cc1	CHOP inhibitor 98 | CHOP inh conf inactive
Cc1ccc(N=C2SC(C(=O)Nc3ccc(OC(F)(F)F)cc3)C(N)=C2C(=O)Nc2c(C)cc(C)cc2C)cc1 (stereo not drawn)	CHOP inhibitor 105 (no result: CHOP UPR activ, UPR XBP1 act) | CHOP inh conf 84
Cc1cc(C(C)(C)C)oc1C(=O)N1CCN(C(=O)c2oc(C(C)(C)C)cc2C)CC1	CHOP inhibitor 105 (no result: VLA-4 inh, CHOP UPR activ, UPR XBP1 act) | CHOP inh conf 115
Cc1ccc2[nH]c(O)c(N=NC(=O)CCc3ccccc3)c2c1Br	CHOP inhibitor 107 | CHOP inh conf 83
Cc1cccc(/C=C/c2nc3ccccc3c(=O)[nH]2)c1	CHOP inhibitor 102 | CHOP inh conf 121
CCOC(=O)C1=C(C)NC(C)=C(C(=O)OCC)C1/C=C/c1ccccc1	CHOP inhibitor 98.8 | CHOP inh conf 91.5
COc1ccccc1CNC(=O)c1cn(C)c2ccc(S(=O)(=O)N3CCCC3)cc2c1=O	CHOP inhibitor 106.1 | CHOP inh conf inactive
Cc1ccc(C(=O)CN2/C(=C(\O)c3ccccc3)C(=O)c3ccccc3S2(=O)=O)c(C)c1	CHOP inhibitor 106 | CHOP inh conf inactive
O=C(NNC(=O)c1ccc(Cl)nc1)c1ccncc1	none (no result: CHOP inhibitor)
N#CC1(c2ccccc2)CCC(=O)N1c1ccccc1 (stereo not drawn)	none
CC(C)COc1ccc(C(=O)Nc2ccc(NC(=O)c3ccco3)c(Cl)c2)cc1	CHOP inhibitor 101 | CHOP inh conf inactive
CCCc1cc(-c2nc(N)ncc2-c2ccc3c(c2)OCCCO3)c(O)cc1OC	CHOP inhibitor 106.0 | CHOP inh conf 121.9
Cc1ccc2c(c1C)C(=O)C(=O)N2	none (no result: VLA-4 inh, CHOP UPR activ, CHOP inhibitor, UPR XBP1 act)
Cc1ccc(CN=c2c([N+](=O)[O-])nn(-c3cccc(C)c3)n2O)cc1	none
CCOC(=O)c1nnn2c1nc(SCC(C)=O)c1ccccc12	none
OC(CNCCc1ccc(C(F)(F)F)cc1)COc1ccc2ccccc2c1 (stereo not drawn)	CHOP inhibitor 108 | CHOP inh conf 123
Nc1c(C(=O)Nc2ccccc2F)sc2nc(-c3cccnc3)ccc12	CHOP inhibitor 97 | CHOP inh conf 77
COc1ccc2oc(C(=O)OCC(=O)N(C)c3c(N)n(Cc4ccccc4)c(=O)[nH]c3=O)c(C)c2c1	none (no result: CHOP inhibitor)
CCN(CC(=O)NC(=O)NC1CCCC1)Cc1ccccc1	none (no result: CHOP inhibitor)
Cc1nn(-c2ccccc2)c(OC(=O)c2cccs2)c1S(=O)(=O)c1ccccc1	CHOP inhibitor 105.8 | CHOP inh conf inactive
Cc1ccc(Cl)cc1NC(=O)COC(=O)CC1CC2CCC1C2 (stereo not drawn)	CHOP inhibitor 99.8 | CHOP inh conf inactive
COc1ccc(CN(C2CC2)S(=O)(=O)c2ccccc2Br)cc1	none (no result: VLA-4 inh, CHOP inhibitor)
CC(C)OCC(O)CN1CCN(CCN2C(=O)c3cccc4cccc(c34)C2=O)CC1 (stereo not drawn)	none (no result: CHOP inhibitor)
O=[N+]([O-])c1ccc(NN=Cc2cccc3ccccc23)nc1	none (no result: VLA-4 inh, CHOP UPR activ, CHOP inhibitor, UPR XBP1 act)
O=C(c1ccco1)N(CCC(c1ccccc1)c1ccco1)Cc1ccc(F)cc1 (stereo not drawn)	CHOP inhibitor 108 | CHOP inh conf inactive
O=C(Nc1nccs1)C1CCN(S(=O)(=O)c2ccccc2)CC1	none (no result: CHOP inhibitor)
Cc1ccc(N(c2ncnc(N)c2[N+](=O)[O-])C2CCCCC2)cc1	CHOP inhibitor 105 | CHOP inh conf 100
C[C@@H]1CC[C@@]23COC(=O)C2=CCC[C@@H]3[C@@]1(C)CC/C(=C/CO)CO	none (no result: CHOP inhibitor)
CCn1c(C)cc(/C=C2/SC(=O)N(CC(=O)N3CCCC3)C2=O)c1C	none (no result: CHOP inhibitor)
CCOc1cc(/C=C\[N+](=O)[O-])ccc1OCC(=O)Nc1ccccc1C	B2AR ag 112, CHOP inhibitor 108 | CHOP inh conf 136
Cc1ccc(F)cc1NC(=O)COC(=O)COc1ccc(C#N)cc1	none (no result: CHOP inhibitor)
CC(N)C1CCC(C(=O)Nc2ccncc2)CC1 (stereo not drawn)	none (no result: B2AR ag, VLA-4 inh, CHOP UPR activ, UPR XBP1 act)
COc1cccc(Oc2nnnn2-c2ccccc2)c1	none

Screening data from PubChem BioAssay.
